ChEMBL document CHEMBL5356984 (RSC Med Chem, 2023)
The source made the active and inactive calls. No cut-off for these calls is given here.

Key:
SK-BR-3 [1] = experiment: Induction of apoptosis in human SK-BR-3 cells assessed as viable cells at 5 uM incubated for 36 hrs by Annexin V/PI staining based flow cytometry (reference value: 90.4 %); format: functional; settings: read-out: Activity
[2] = Metabolic stability in simulated gastric fluid; format: ADME; settings: simulated gi fluid
SK-BR-3 [3] = experiment: Effect on HSP70 level in human SK-BR-3 cells at 5 to 20 uM incubated for 48 hrs by Western blot analysis; format: functional, cell-based; settings: dose 5-20 µM
Outline: (§1)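 Cells exposed 48 h (DMSO vehicle control); trypsinized, lysed in RIPA with phosphatase/protease inhibitors; 20 μg protein on SDS-PAGE, blotted, blocked 5% milk 1 h; primary antibodies 1:1000 overnight at 4 °C, GAPDH 1:10000 as loading control; HRP secondary 1:1000–1:5000; ECL detection.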

SK-BR-3 [4] = experiment: Antiproliferative activity against human SK-BR-3 cells assessed as inhibition of cell viability measured after 48 hrs by MTT assay; format: functional, cell-based; settings: SK-BR-3, 48 h
Outline: (§2)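 MTT cell viability read-out; IC50 obtained by non-linear regression of concentration–response data; values are mean ± SD of three independent experiments.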

MCF7 [5] = experiment: Antiproliferative activity against human MCF7 cells assessed as inhibition of cell viability measured after 48 hrs by MTT assay; format: functional, cell-based; settings: MCF7, 48 h; outline: as §2
[6] = Thermal stability of compound in boiling toluene at 120 degreeC at 1 mg/ml measured for 12 to 24 hrs by HPLC analysis; format: physicochemical; settings: time 12-24 hrs
Outline: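 Compound at 1 mg mL−1 was heated in distilled boiling toluene at 120 °C for 0–24 h. Remaining percentage was measured by HPLC on a C18 column (5 µm, 4.6 × 250 mm) with MeOH/H2O gradients: 70→100% or 45→100% MeOH over 2–15 min, held at 100% to 20 min, then re-equilibrated.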

MCF7 [7] = experiment: Induction of apoptosis in human MCF7 cells assessed as increase in cleaved PARP level at 10 to 20 uM incubated for 48 hrs by Western blot analysis; format: functional, cell-based; settings: dose 10-20 µM; outline: as §1
MCF7 [8] = experiment: Effect on HSP70 level in human MCF7 cells at 5 to 20 uM incubated for 48 hrs by Western blot analysis; format: functional, cell-based; settings: dose 5-20 µM; outline: as §1
HCC1806 = experiment: Antiproliferative activity against human HCC1806 cells assessed as inhibition of cell viability measured after 48 hrs by MTT assay; format: functional, cell-based; settings: HCC1806, 48 h; outline: as §2
MCF7 [9] = experiment: Induction of apoptosis in human MCF7 cells assessed as viable cells at 5 uM incubated for 36 hrs by Annexin V/PI staining based flow cytometry (reference value: 90.5 %); format: functional; settings: read-out: Activity
MCF7 [10] = experiment: Induction of apoptosis in human MCF7 cells assessed as early apoptotic cells at 20 uM incubated for 36 hrs by Annexin V/PI staining based flow cytometry (reference value: 1.13 %); format: functional
SK-BR-3 [11] = experiment: Induction of cell cycle arrest in human SK-BR-3 cells assessed as accumulation of cells at G1 phase at 5 to 10 uM incubated for 36 hrs by PI staining based flow cytometry; format: functional; settings: dose 5-10 µM
Outline: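 Following 36 h treatment (0, 5, 10 μM), trypsinized cells fixed overnight in 70% ethanol, treated with RNase (0.2 mg/mL) and PI (0.1 mg/mL) for 20 min, then analysed by flow cytometry for cell-cycle distribution; n = 3 versus control.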

Heat shock protein HSP90 [12] = target: T1, Heat shock protein HSP90 (Homo sapiens, UniProt P07900+P08238); experiment: Inhibition of HSP90 (unknown origin) at C-terminal by AlphaScreen assay; format: protein assay
Outline: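 Modified AlphaScreen system measuring disruption of Cyp40 binding to recombinant HSP90 C-terminal domain; IC50 from two independent experiments.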

MCF7 [13] = experiment: Induction of apoptosis in human MCF7 cells assessed as late apoptotic cells at 5 uM incubated for 36 hrs by Annexin V/PI staining based flow cytometry (reference value: 6.02 %); format: functional
Heat shock protein HSP90 [14] = target: T1, Heat shock protein HSP90; experiment: Inhibition of HSP90 in human MCF7 cells assessed as decrease in phosphorylated AKT level at 5 to 20 uM incubated for 48 hrs by Western blot analysis; format: cell-based; settings: dose 5-20 µM
Outline: (§3)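 MCF-7 or SKBr3 cells were exposed for 48 h, then trypsinised, PBS-washed and lysed in RIPA buffer with phosphatase and protease inhibitors. Cleared lysate (14 000 rpm, 4 °C, 15 min) was BCA-quantified, and 20 µg protein was run on SDS-PAGE and blotted. Blots were blocked in 5% milk, incubated with primary antibodies (1:1000) overnight at 4 °C, then HRP secondary, and developed by ECL. GAPDH (1:10000) was the loading control.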

SK-BR-3 [15] = experiment: Induction of apoptosis in human SK-BR-3 cells assessed as increase in cleaved PARP level at 10 to 20 uM incubated for 48 hrs by Western blot analysis; format: functional, cell-based; settings: dose 10-20 µM; outline: as §1
Heat shock protein HSP90 [16] = target: T1, Heat shock protein HSP90; experiment: Inhibition of HSP90 in human SK-BR-3 cells assessed as decrease in CDK4 level at 5 to 20 uM incubated for 48 hrs by Western blot analysis; format: cell-based; settings: dose 5-20 µM; outline: as §3
MCF7 [17] = experiment: Effect on AKT level in human MCF7 cells at 5 to 20 uM incubated for 48 hrs by Western blot analysis; format: functional, cell-based; settings: dose 5-20 µM; outline: as §1
MCF7 [18] = experiment: Induction of apoptosis in human MCF7 cells assessed as increase in cleaved pro-caspase-8 level at 10 to 20 uM incubated for 48 hrs by Western blot analysis; format: functional, cell-based; settings: dose 10-20 µM; outline: as §1
MCF7 [19] = experiment: Induction of apoptosis in human MCF7 cells assessed as viable cells at 10 uM incubated for 36 hrs by Annexin V/PI staining based flow cytometry (reference value: 90.5 %); format: functional; settings: read-out: Activity
SK-BR-3 [20] = experiment: Induction of apoptosis in human SK-BR-3 cells assessed as increase in cleaved pro-caspase-3 level at 10 to 20 uM incubated for 48 hrs by Western blot analysis; format: functional, cell-based; settings: dose 10-20 µM; outline: as §1
Heat shock protein HSP90 [21] = target: T1, Heat shock protein HSP90; experiment: Inhibition of HSP90 in human SK-BR-3 cells assessed as decrease in HER2 level at 5 to 20 uM incubated for 48 hrs by Western blot analysis; format: cell-based; settings: dose 5-20 µM; outline: as §3
SK-BR-3 [22] = experiment: Induction of apoptosis in human SK-BR-3 cells assessed as viable cells at 20 uM incubated for 36 hrs by Annexin V/PI staining based flow cytometry (reference value: 90.4 %); format: functional; settings: read-out: Activity
MCF7 [23] = experiment: Antiproliferative activity against human MCF7 cells assessed as inhibition of cell viability at 20 uM measured after 48 hrs by MTT assay relative to control; format: functional
Heat shock protein HSP90 [24] = target: T1, Heat shock protein HSP90; experiment: Competitive binding affinity to N-terminal HSP90 (unknown origin) at 0.03 to 16 uM incubated for 3 hrs in presence of FITC-GA by fluorescence polarization assay; format: protein assay; settings: dose 0.03-16 µM
Outline: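 Competition against FITC-geldanamycin (5 nM) for HSP90α (10 nM) in reaction buffer with 1% BSA, DMSO <1%; compounds at 0.03–16.0 μM final; 3 h at room temperature; fluorescence polarization read at ex 485/em 530 nm; activity% = (FPdrug − FPbackground)/(FPenzyme − FPbackground) × 100, curve-fitted.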

Heat shock protein HSP90 [25] = target: T1, Heat shock protein HSP90; experiment: Inhibition of HSP90 in human SK-BR-3 cells assessed as decrease in AKT level at 5 to 20 uM incubated for 48 hrs by Western blot analysis; format: cell-based; settings: dose 5-20 µM; outline: as §3
SK-BR-3 [26] = experiment: Induction of apoptosis in human SK-BR-3 cells assessed as necrotic cells at 10 uM incubated for 36 hrs by Annexin V/PI staining based flow cytometry (reference value: 1.89 %); format: functional

## CN1CCN(/C=C/C(=O)/C=C/c2cccc(O[Si](C)(C)C(C)(C)C)c2)CC1
SK-BR-3 [1]
  viability at 5 µM: 89.6%
[2]
  Stability: Unstable
SK-BR-3 [3]
  Activity: inactive
SK-BR-3 [4]
  IC50: 12.1 µM
MCF7 [5]
  IC50: 7.85 µM
[6]
  Stability: Unstable
MCF7 [7]
  Activity: Active
MCF7 [8]
  Activity: inactive
HCC1806
  IC50: 10.1 µM
MCF7 [9]
  viability at 5 µM: 80%
MCF7 [10]
  Activity: 3.58%
SK-BR-3 [11]
  Activity: Active
Heat shock protein HSP90 [12]
  IC50: 53.94 µM
MCF7 [13]
  Activity: 9.96%
Heat shock protein HSP90 [14]
  inhibition: Active
SK-BR-3 [15]
  Activity: Active
Heat shock protein HSP90 [16]
  inhibition: Active
MCF7 [17]
  Activity: inactive
MCF7 [18]
  Activity: Active
MCF7 [19]
  viability at 10 µM: 65.6%
SK-BR-3 [20]
  Activity: Active
Heat shock protein HSP90 [21]
  inhibition: Active
SK-BR-3 [22]
  viability at 20 µM: 18.5%
MCF7 [23]
  inhibition at 20 µM: > 50%
Heat shock protein HSP90 [24]
  Activity: inactive
Heat shock protein HSP90 [25]
  inhibition: Active
SK-BR-3 [26]
  Activity: 1.7%
